# PGC1a acetyl inh: PGC1a acetylation modulation, inhibitor mode. U2OS PGC1a acetylation, AlphaScreen anti-acetyl-lysine; with virally co-expressed GCN5 acetyltransferase. AID 651687. inhibition, % at 15.6 µM. hit rate 0.17% among 350,000;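 active means every replicate shows inhibition of at least 40%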;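 further: 0% = neutral control wells and 100% = positive control wells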
# FGF22 binding: shifts melting point of recombinant human FGF22; Q9HCT0; recombinant FGF22 thermal shift, SYPRO orange fluorescence; percent of sucrose octasulfate shift, DMSO zero; activity (Tm shift, normalised), % at 9.99 µM; hit rate 1.5% among 340,000; AID 651658;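 active means mean Tm shift, scaled 0 neutral to 100 positive control, at about 1.3% or above, every replicate too, limit read from the data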
# Target sequence (Q9HCT0 whole entry, looked up): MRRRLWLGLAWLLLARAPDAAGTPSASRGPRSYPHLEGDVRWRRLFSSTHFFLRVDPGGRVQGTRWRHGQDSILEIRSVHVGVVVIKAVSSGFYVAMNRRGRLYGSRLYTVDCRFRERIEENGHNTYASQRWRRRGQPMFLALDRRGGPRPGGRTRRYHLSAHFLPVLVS
# FN deposition inh: fibronectin deposition inhibition | AID 743247 | inhibition, % at 12.6 µM | AH1F fibroblasts, Alexa488-fibronectin deposition fluorescence, overnight | hit rate 0.086% among 350,000;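 active means mean inhibition across replicates of 30% or more, regardless of how many single replicates reach that level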;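 further: positive control wells lacked labelled fibronectin entirely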
#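 Material: AH1F fibroblast monolayer depositing Alexa488-labelled fibronectin into matrix | Input: 10000 AH1F cells/well | Medium: DMEM plus 2% serum, read in PBS | Reagent: Alexa488-fibronectin, 24 nM final in well | Compound dosing: One dose per compound, pinned | Schedule: 1 h adhesion, overnight exposure | Measured by: Fluorescence at 485 nm excitation, 525 nm emission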
# ERAP1 inh: blocks human ERAP1 aminopeptidase activity. inhibition, % at 10.7 µM. hit rate 0.15% among 340,000. Q9NZ08. recombinant ERAP1, Leu-AMC fluorescence, 60 min;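 active means mean replicate inhibition of at least 30%, or all replicates individually reaching that 30% level; inactive means mean below 30% and not every replicate reaching it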;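 further: 0% = neutral control wells and 100% = L-leucinethiol positive control wells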
# SIRT5 inh: inhibitors of human sirtuin-5 desuccinylase; Purified SirT5, succinyl-peptide AMC, trypsin-coupled fluorescence; inhibition, % at 15 µM; hit rate 1.1% among 330,000; in the data active means inhibition above about 15%
# Target sequence (Q9NXA8 whole entry, looked up): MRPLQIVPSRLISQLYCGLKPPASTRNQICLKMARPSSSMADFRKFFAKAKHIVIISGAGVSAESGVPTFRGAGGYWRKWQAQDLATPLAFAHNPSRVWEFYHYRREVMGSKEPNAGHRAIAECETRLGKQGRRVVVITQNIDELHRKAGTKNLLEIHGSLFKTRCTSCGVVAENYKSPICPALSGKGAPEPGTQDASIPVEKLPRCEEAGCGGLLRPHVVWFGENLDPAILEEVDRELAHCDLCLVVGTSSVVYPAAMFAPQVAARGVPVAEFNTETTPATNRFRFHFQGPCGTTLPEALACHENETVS
# An asterisk follows results filed as active; · = no result given. A selection: hits, their analogues and other compounds. The true share with any hit is near 2.2%.
SMILES,PGC1a acetyl inh,FGF22 binding,FN deposition inh,ERAP1 inh,SIRT5 inh
CCOC(=O)c1c(-c2ccccc2Cl)cn2ccccc12,·,·,6.2,·,·
CC1(C)N=C(N)NC(Nc2ccccc2Cl)=N1,8.4,43.0*,-2.2,-0.5,-1.4
O=C(O)C1=CC[C@@H](c2ccc(Cl)cc2)N(S(=O)(=O)c2ccc(Cl)cc2)[C@H]1c1ccc(F)cc1,10.2,0.9,-1.2,7.5,2.9
OC(Cc1ccncc1)c1ccccc1Cl (stereo not given),-4.9,43.4*,9.6,1.7,·
CCCCN(CC)Cc1ccc(CNC(=O)Nc2ccc(Cl)cc2)o1,-6.7,·,31.2*,-2.3,-0.7
CC(=O)N(c1cc(C)ccc1C)c1ccccc1[N+](=O)[O-],3.1,43.0*,-7.6,-1.1,·
C[C@H]1CCCCO[C@@H](CN(C)Cc2ccc(C(=O)O)cc2)[C@@H](C)CN([C@@H](C)CO)C(=O)c2cc(NC(=O)c3ccncc3)ccc2O1,-1.0,0.0,·,1.9,-0.7
COc1ccccc1C(=O)N1C[C@H]2[C@@H](c3ccccc31)[C@@H](CO)N2C(=O)Cc1cccnc1,1.2,-0.1,·,-2.5,-0.4
C[C@@H]1CN([C@H](C)CO)C(=O)c2cccc(NC(=O)Nc3ccc4c(c3)OCO4)c2O[C@H]1CN(C)CC1CCCCC1,·,·,-10.6,·,·
C[C@@H]1CCCCO[C@@H](CN(C)C(=O)CCCN(C)C)[C@@H](C)CN([C@@H](C)CO)C(=O)c2cc(NC(=O)c3ccccc3)ccc2O1,2.7,-0.1,·,1.8,-3.3
CN(C)CCCNC(=O)c1ccc(Oc2ccccc2)cc1,·,43.6*,9.5,-1.1,-0.1
C[C@@H]1CN([C@H](C)CO)C(=O)Cc2cc(NC(=O)CCCCCC(=O)Nc3ccccc3N)ccc2O[C@@H]1CN(C)Cc1ccc(Oc2ccccc2)cc1,1.6,-0.4,·,0.2,16.0*
CO[C@H]1CN(C)C(=O)c2ccc(NC(=O)Nc3cc(Cl)cc(Cl)c3)cc2OC[C@@H](C)NC[C@@H]1C,-10.1,-0.7,1.3,-1.6,1.4*
C[C@@H]1CN([C@@H](C)CO)C(=O)c2cc(NC(=O)Cn3cnnn3)ccc2O[C@H]1CN(C)C(=O)Nc1ccccc1,2.8,-0.1,·,0.5,0.1
CCN(Cc1ccc(OC)c(F)c1)C(=O)C1CCCO1 (stereo not given),-3.5,-0.3,-5.0,49.8*,1.8
Cc1ccc(NC(=O)c2cccs2)cc1[N+](=O)[O-],2.1,43.8*,·,4.6,0.1
Cc1c(N=NC2=C(O)CCCC2=O)c(=O)n(-c2ccccc2)n1C,6.5,0.0,·,13.4,25.6*
Cc1cccc(N(C(=O)C(F)(F)F)C(C(=O)NC2CCCCC2)c2cccs2)c1 (stereo not given),-4.4,·,·,·,·
O=C(CSC1CC(=O)N(c2ccc(C(=O)O)cc2)C1=O)Nc1ccc(Cl)cc1 (stereo not given),·,·,-8.3,-1.5,17.8*
C[C@H](CO)N1C[C@H](C)[C@H](CN(C)S(=O)(=O)c2ccc(F)cc2)Oc2c(NC(=O)c3nc4ccccc4s3)cccc2C1=O,-6.9,-0.1,8.8,-0.4,24.3*
CC(=O)N(C)C[C@H]1Oc2ncccc2C(=O)N(C)C[C@H]1C,·,·,10.6,·,·
O=C(NC1CCS(=O)(=O)C1)c1cccc(S(=O)(=O)N2CCCCC2)c1 (stereo not given),9.4,·,·,·,·
CN(Cc1ccccc1C#N)S(=O)(=O)c1cccs1,-9.1,0.3,4.1,-6.5,-1.3
COc1cccc(NC(=O)N(C)C[C@H]2Oc3ncc(C4=CCCCC4)cc3C(=O)N([C@@H](C)CO)C[C@H]2C)c1,1.8,-0.5,·,6.2,0.8
CCOC(=O)N1CCN(C(=O)/C(=C/c2cccs2)NC(=O)c2cccs2)CC1,1.1,0.1,-4.3,6.2,17.4*
SMILES,PGC1a acetyl inh,FGF22 binding,FN deposition inh,ERAP1 inh,SIRT5 inh
Cc1cc(C)cc(OCCNC(=O)c2cc(S(=O)(=O)N3CCOCC3)ccc2F)c1,-5.0,-0.2,5.5,-6.3,17.4*
O=C(Cc1c(Sc2ccccc2)c2ccccc2n1Cc1ccccc1)NCCO,·,43.1*,2.5,-2.6,-0.5
Cc1noc(C)c1S(=O)(=O)N(C)C[C@H]1OCCCC[C@@H](C)Oc2ccc(NC(=O)NC(C)C)cc2C(=O)N([C@@H](C)CO)C[C@@H]1C,-15.1,0.0,7.1,28.7,2.8
CCOC(=O)/C(C)=N/NC(=O)c1cccc([N+](=O)[O-])c1,·,44.2*,14.1,-3.3,0.8
COc1ccc(S(=O)(=O)Nc2ccc3c(c2)CC(=O)N([C@@H](C)CO)C[C@H](C)[C@@H](CN(C)CC2CCCCC2)O3)cc1,2.8,0.0,·,1.2,16.3*
COc1cc(CC(=O)Nc2ccccc2N2CCOCC2)cc(OC)c1OC,10.5,42.9*,4.9,3.7,0.6
CN(C)C(=O)c1cccc(-c2ccc(C3[C@@H]4CN(C(=O)Cc5ccccc5)C[C@H]3N4)cc2)c1 (stereo not given in full),4.1,0.0,12.5,·,·
CCCCS(=O)(=O)/C=C\C=C/S(=O)(=O)CCCC,97.0*,·,·,·,·
COc1ccc2[nH]c3c(c2c1)CCN1C(=O)C(CC(=O)NCCCN(C)C)C[C@H](C(=O)N2CCCCC2)[C@@]31CCc1ccccc1 (stereo not given in full),1.3,0.0,37.1*,·,·
CC(C)(C)c1ccc(OCCC(=O)OCC(=O)NC2CC2)cc1,6.8,-0.2,0.9,-1.0,-2.2
Cc1cccc(S(=O)(=O)N2CC[C@@H]3[C@@H](CO)Nc4ccc(C#Cc5ccc(F)cc5)cc4[C@@H]32)c1,-18.6,0.8,11.8,2.5,2.1
Cc1cc(C(=O)CN2C(=O)NC(CC(C)C)C2=O)c(C)n1-c1ccccc1F (stereo not given),·,0.4,-2.6,-0.6,-2.6
Cc1cc(=O)oc2c(CN3CCCCC3)c(O)c(Cl)cc12,-1.2,·,·,·,·
CN1[C@@H]2c3ccc(-c4ccc(F)cc4)c(=O)n3C[C@H]1[C@H](CO)[C@H]2C(=O)Nc1nccs1,·,0.0,·,0.4,-1.4
N=C1/C(=C\c2ccc(Br)o2)C(=O)N=C2SC(CC(=O)N3CCCCC3)=NN12,8.9,0.0,-6.4,-1.3,20.6*
Cc1ccc(-c2ccc([C@H]3[C@@H](CO)N4CCCCN(S(=O)(=O)c5ccccc5C)C[C@H]34)cc2)cc1,-26.9,0.0,4.9,-0.3,9.6
O=C(N/C(=C/c1cccnc1)C(=O)N1CCOCC1)c1ccccc1,·,43.2*,-5.9,-4.5,-2.6
C[C@@H]1CCCCO[C@H](CN(C)S(=O)(=O)c2cn(C)cn2)[C@@H](C)CN([C@@H](C)CO)C(=O)c2cc(NC(=O)NC3CCCCC3)ccc2O1,-0.7,-0.3,·,-1.2,-0.8
COc1ccc(-c2nc(SCC(=O)Nc3cccc(S(N)(=O)=O)c3)n[nH]2)cc1,-5.1,1.8*,1.5,-1.1,0.7
COc1ccc(S(=O)(=O)N(C)C[C@@H]2Oc3c(NC(=O)c4ccncc4)cccc3C(=O)N([C@@H](C)CO)C[C@@H]2C)cc1,-2.6,0.1,·,0.7,-2.1
